Six molecules from ChEMBL document CHEMBL2396604, “Synthesis and structure activity relationship of tetrahydroisoquinoline-based potentiators of GluN2C and GluN2D containing N-methyl-D-aspartate receptors” (J Med Chem, 2013) can be followed below.

pEC50: −log10 of the molar value. Calls of active or inactive are those of the source. The calls are words filed in the database; no cut-off is given here.

By pEC50 is commonly meant the negative decadic logarithm of the EC50, by convention in mol/L.

For assay [1], the target named is Glutamate NMDA receptor; Grin1/Grin2a (Rattus norvegicus) (UniProt P35439+Q00959). Kind of assay: Activity at rat recombinant GluN1/GluN2A receptor expressed in Xenopus oocytes assessed as potentiation of glycine/glutamate-induced effect at 100 uM by two-electrode voltage clamp technique relative to control. The class given is cell-based. The settings on record: Oocyte. The procedure, abridged: (§1)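 Two-electrode voltage clamp of oocytes at -40 mV, 2–5 days after cRNA injection. Bath solution (mM) 90 NaCl, 1.0 KCl, 0.5 BaCl₂, 0.005 EDTA, 10 HEPES, pH 7.4, 23°C. Compound applied with 100 µM glutamate plus 30 µM glycine; DMSO 0.05–0.5% final. Current expressed as percent of response without compound. For GluN2A, some oocytes were pretreated with 50 µM BAPTA-AM for 10 min or injected with K-BAPTA.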
For orientation: In two-electrode clamp one electrode senses voltage and the other passes current.

Assay [2] addresses Ionotropic glutamate receptor NMDA 1/2D (Rattus norvegicus, UniProt P35439+Q62645). As to the kind of experiment: Activity at rat recombinant GluN1/GluN2D receptor assessed as potentiation of glycine/glutamate-induced activation by two-electrode voltage clamp technique. The class given is protein-complex assay.
Assay [3] concerns the target Glutamate NMDA receptor; Grin1/Grin2c (Rattus norvegicus, UniProt P35439+Q00961). Kind of assay: Activity at rat recombinant GluN1/GluN2C receptor assessed as potentiation of glycine/glutamate-induced activation by two-electrode voltage clamp technique. The class given is protein-complex assay.
For assay [4], the target named is Glutamate receptor 1 (Rattus norvegicus) (UniProt P19490). As to the kind of experiment: Activity at rat recombinant GluA1 receptor expressed in Xenopus oocytes assessed as effect on glutamate-induced response by two-electrode voltage clamp technique. The assay is classed as cell-based. As to conditions: Oocyte. The procedure, abridged: (§2)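 Oocytes injected with 1–5 ng cRNA, kept in Barth's solution at 15°C for 2–5 days. Clamped at -40 mV in 90 NaCl, 1.0 KCl, 0.5 BaCl₂, 0.005 EDTA, 10 HEPES (mM), pH 7.4, 23°C. Receptors activated by 100 µM glutamate with compound co-applied. GluK2 oocytes pretreated with 10 µM concanavalin A for 10 min. DMSO 0.05–0.5% final.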

Assay [5] deals with Glutamate NMDA receptor; Grin1/Grin2c (Rattus norvegicus) (UniProt P35439+Q00961). Kind of assay: Activity at rat recombinant GluN1/GluN2C receptor expressed in Xenopus oocytes assessed as potentiation of glycine/glutamate-induced activation at 100 uM by two-electrode voltage clamp technique relative to control. The class given is cell-based. As to conditions: Oocyte. Summed up:
as §1

The target of assay [6] is Glutamate receptor ionotropic, kainate 2 (Rattus norvegicus) (UniProt P42260). As to the kind of experiment: Activity at rat recombinant GluK2 receptor expressed in Xenopus oocytes assessed as effect on glutamate-induced response by two-electrode voltage clamp technique. The assay is classed as cell-based. The settings on record: Oocyte. The procedure, abridged: as §2

Assay [7] concerns BHK. As to the kind of experiment: Activity at GluN1/GluN2C receptor in hamster BHK cells assessed as effect on NMDA-induced response up to 6 hrs by Fluo-4 dye-based fluorescence assay. The assay is classed as cell-based. As to conditions: Mesocricetus auratus.
Assay [8] addresses Ionotropic glutamate receptor NMDA 1/2D (Rattus norvegicus) (UniProt P35439+Q62645). As to the kind of experiment: Activity at rat recombinant GluN1/GluN2D receptor expressed in Xenopus oocytes assessed as potentiation of 0.3 uM glycine/0.1 uM glutamate-induced activation at 10 uM by two-electrode voltage clamp technique relative to control. The class given is cell-based. As to conditions: Oocyte.

Assay [9] deals with BHK. Kind of assay: Activity at GluN1/GluN2C receptor in hamster BHK cells assessed as effect on NMDA-induced response after 24 hrs by Fluo-4 dye-based fluorescence assay. The assay is classed as cell-based. The settings on record: Mesocricetus auratus.

Sequence of Glutamate receptor 1 (Rattus norvegicus) (P19490 whole entry): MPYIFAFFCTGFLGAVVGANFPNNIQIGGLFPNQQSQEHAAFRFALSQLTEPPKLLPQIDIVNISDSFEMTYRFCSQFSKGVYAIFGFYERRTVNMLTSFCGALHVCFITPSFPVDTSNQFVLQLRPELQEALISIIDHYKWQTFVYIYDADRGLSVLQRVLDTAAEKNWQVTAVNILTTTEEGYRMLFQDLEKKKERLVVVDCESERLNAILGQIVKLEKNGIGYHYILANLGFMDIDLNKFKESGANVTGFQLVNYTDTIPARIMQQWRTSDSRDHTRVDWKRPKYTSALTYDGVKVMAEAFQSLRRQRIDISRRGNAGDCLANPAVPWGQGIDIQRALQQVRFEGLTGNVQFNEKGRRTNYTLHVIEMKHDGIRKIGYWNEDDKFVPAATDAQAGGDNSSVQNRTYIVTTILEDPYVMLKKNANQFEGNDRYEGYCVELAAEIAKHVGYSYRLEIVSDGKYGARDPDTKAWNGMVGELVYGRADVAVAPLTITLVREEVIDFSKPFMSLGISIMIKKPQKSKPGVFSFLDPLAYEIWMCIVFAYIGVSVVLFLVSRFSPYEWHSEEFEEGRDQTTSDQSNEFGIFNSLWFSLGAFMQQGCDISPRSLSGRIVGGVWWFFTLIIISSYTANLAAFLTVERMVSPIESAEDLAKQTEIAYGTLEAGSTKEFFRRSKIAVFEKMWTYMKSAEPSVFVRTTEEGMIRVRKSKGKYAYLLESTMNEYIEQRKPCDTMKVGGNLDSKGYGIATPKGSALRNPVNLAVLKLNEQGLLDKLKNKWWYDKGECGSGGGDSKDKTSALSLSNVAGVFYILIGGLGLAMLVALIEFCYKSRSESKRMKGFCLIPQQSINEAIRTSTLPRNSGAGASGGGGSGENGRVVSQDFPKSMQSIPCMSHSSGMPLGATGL
Sequence of Glutamate receptor ionotropic, kainate 2 (Rattus norvegicus) (P42260 whole entry): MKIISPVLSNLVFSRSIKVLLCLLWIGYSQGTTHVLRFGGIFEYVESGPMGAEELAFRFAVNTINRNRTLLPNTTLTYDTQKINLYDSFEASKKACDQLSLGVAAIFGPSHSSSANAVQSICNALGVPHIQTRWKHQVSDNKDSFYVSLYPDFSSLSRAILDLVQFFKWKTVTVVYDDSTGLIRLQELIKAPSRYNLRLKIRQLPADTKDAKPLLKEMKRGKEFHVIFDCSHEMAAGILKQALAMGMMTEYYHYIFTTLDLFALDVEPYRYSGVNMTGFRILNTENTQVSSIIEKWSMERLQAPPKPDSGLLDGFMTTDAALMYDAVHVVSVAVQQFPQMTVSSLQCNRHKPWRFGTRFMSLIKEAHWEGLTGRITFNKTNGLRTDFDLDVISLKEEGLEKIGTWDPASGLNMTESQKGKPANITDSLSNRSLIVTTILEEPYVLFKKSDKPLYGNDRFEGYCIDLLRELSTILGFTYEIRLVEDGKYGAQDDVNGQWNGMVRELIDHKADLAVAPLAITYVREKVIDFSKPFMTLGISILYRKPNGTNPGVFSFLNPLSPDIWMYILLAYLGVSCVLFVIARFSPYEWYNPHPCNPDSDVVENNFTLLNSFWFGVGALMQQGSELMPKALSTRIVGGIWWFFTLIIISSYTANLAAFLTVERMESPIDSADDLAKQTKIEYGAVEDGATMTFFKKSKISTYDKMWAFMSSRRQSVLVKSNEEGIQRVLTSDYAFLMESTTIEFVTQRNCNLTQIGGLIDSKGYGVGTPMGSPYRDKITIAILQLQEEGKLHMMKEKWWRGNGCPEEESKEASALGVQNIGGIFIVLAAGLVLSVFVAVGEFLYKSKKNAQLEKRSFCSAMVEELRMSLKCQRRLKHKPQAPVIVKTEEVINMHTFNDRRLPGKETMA

As to `COc1cc2c(cc1OC)CN(C(=O)c1cccc(Br)c1)CC2`, in assay [1], the Activity was 70%.
Regarding `COc1ccc(OCC2c3cc(OC)c(OC)cc3CCN2C(=O)c2cccc([N+](=O)[O-])c2)cc1` (racemic), the pEC50 in assay [2] was 4.89; in assay [3] it was 4.96. Moreover, the Activity in assay [1] was found to be 70%.
Turning to `COc1ccc(OCC2c3cc(OC)c(OC)cc3CCN2C(=O)c2ccc3ccccc3c2)cc1` (racemic), the result in assay [4] was inactive. In assay [5], the Activity is 136%.
For `COc1ccc(OCC2c3cc(OC)c(OC)cc3CCN2C(=O)c2cccc(Cl)c2)cc1` (racemic), the result (in assay [6]; in assay [4]; with BHK [9]) was inactive. Moreover, the result with BHK [7] was Active. For the same molecule, the Activity in [8] is 353%.
For `COc1ccc(OCC2c3cc(OC)c(OC)cc3CCN2C(=O)c2ccccc2C)cc1` (racemic), in assay [1], the Activity came to 70%.
As for `COc1ccc(OCC2c3cc4c(cc3CCN2C(=O)c2ccccc2)OCO4)cc1` (racemic), the Activity in assay [1] came to 70%.
